Publication PMC11617931 (Molecular Therapy. Nucleic Acids, 2024)
Bridge positions count the residues as written; N and C are the ends. Ends that are not written are not given here.

Tests used:
[1] = tested on: mucus-producing differentiated CF pHBECs cultured at ALI; experiment: Validation of phage clone uptake by standard double-layer plaque assay; format: cell-based, human; settings: Cout/Cin, 1 h, 37°C, n = 3
How it was run: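 Clones were sequence-verified from BL21 E. coli plaques and amplified in liquid BL21 culture. Each clone (3.3 × 10^7 PFU in 100 µL DPBS) was applied apically to ALI-differentiated CF pHBECs for 1 h at 37°C. Cells were washed with elution buffer and DPBS, lysed with M-PER, and spun at 14,000 × g. Internalized phage in the supernatant were titered by double-layer plaque assay as Cout/Cin. Controls were peptide-less WT phage, naive library, and CPS phage.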

[2] = tested on: differentiated CF pHBECs cultured at ALI; format: cell-based, human; settings: average of three replicates, first to last round; 1,000 vg/cell
How it was run: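 Pooled T7 CX7C phage libraries were diluted in DPBS (no Ca2+/Mg2+) to 3.3 × 10^5 PFU/µL, giving 1,000 vg/cell, and applied to ALI-differentiated CF pHBECs pooled from seven donors (3.3 × 10^4 cells/insert). Incubation was 16 h at 37°C in round 1 and 1 h in round 5. Lysate was spun at 14,000 × g for 10 min and the supernatant titered by double-layer plaque assay. Output was pooled as input for the next round. Cout/Cin change was taken from three replicates, unpaired t test.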

[3] = 3.3 × 10^7 PFU apical, p < 0.005

Sequence	uptake compared to insertless wild-type (WT) control and CPS control [1]	improvement in uptake compared to naive library ([1]; 3.3 × 10^7 PFU apical, p < 0.0005) [fold]	improvement in uptake compared to WT [1, 3] [fold]	improvement in uptake compared to clone CPS [1, 3] [fold]	increase in Cout/Cin after five rounds of selection [2] [fold]
CTSTRKKQC (disulfide 1-9 (inferred)) [Clone C]	significantly improved uptake	~454	56	50	–
CXXXXXXXC (disulfide) [CX7C T7 library]	–	–	–	–	380
